The sample as a whole holds a higher share of hits than the screen did.
Lung fibro prol: antiproliferative effect on LL 47 fibroblasts – human, LL 47 cells, CellTiter-Glo luminescence, primary screen. LL 47 human lung fibroblast viability, ATP luminescence; hits give low values. viability, % at 10 µM. hit rate 1.1% among 85,000;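 active = viability at or below 50% in the single dose screen; inactive = viability above 50%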;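 also: compound exposure lasted 72 h before the ATP readout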
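Times – overnight cell rest, 72 h compound treatment at 37 °C · Test system – human lung fibroblast line LL 47, low passage · Amount – 1,150 cells in each well · Controls – cell-only wells, no compound · Doses – 0.1% DMSO in all compound wells · Measured by – CellTiter-Glo luminescence · Buffer or medium – IMEM plus 15% FBS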
H69AR inhibit: proliferation blockers of H69AR lung cancer cells, primary screen, cell-based, human, 86K library; viability, % at 10 µM; AID 598, 2007; H69AR lung tumor viability, ATP luminescence, 72 h; hits give low values; hit rate 6% among 85,000;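 active = viability at or below 40%; inactive = viability above 40%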;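 also: multidrug resistant small cell line overexpressing MRP-1 efflux transporter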
HUVEC inhibit: inhibitors of HUVEC proliferation, primary screen, cell-based, 384-well; viability, % at 10 µM (by protocol); hit rate 1.1% among 86,000; CellTiter-Glo luminescence, 72 h; hits give low values;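 active = viability at or below 30%; inactive = viability above 30%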
HCT116 bCat-KO: primary screen for growth suppressors in beta-catenin knockout HCT116 cells (colon tumor, human). hit rate 1.5% among 140,000. AID 818, 2007. viability, % at 10 µM. HCT116 beta-catenin knockout viability, CellTiter-Glo, 60 h; hits give low values;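 active = viability at or under a set limit, the compound median less 4 SD, cut at about 6% in these data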
HCT116 PTEN-null: growth suppression of PTEN-null HCT116, primary screen, cell-based, CellTiter-Glo. HCT116 PTEN-null viability, 60 h; hits give low values. viability, % at 10 µM. hit rate 1.2% among 140,000. AID 827, 2007;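 active = viability at or below a set limit, 4 SD under the median of all tested compounds, cut at about 3.7% in these data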;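 also: PTEN knockout HCT116 line with beta catenin targeted HCT116 as companion control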
Of the large screens only hits and unclear results are named; the others gave an inactive call.

COc1ccc2cc3cc(C(=O)Nc4ccc5c(c4)OCO5)oc3nc2c1	H69AR inhibit 24, HUVEC inhibit 10
CSc1nc(N)nc(SCCS(=O)(=O)c2ccc(Cl)cc2)c1C#N	H69AR inhibit 2.5
CCCOC(=O)c1cccc(NC(=O)c2cccnc2)c1	none
C=C1[C@@H](C)C2[C@H](Cc3ccccc3)NC(=O)[C@]23OC(=O)CC[C@H](O)CCC[C@H](C)C/C=C/[C@H]3[C@@H]1O (some centres not stated)	Lung fibro prol 25, H69AR inhibit 38, HUVEC inhibit 15 (no result: HCT116 bCat-KO, HCT116 PTEN-null)
O=C(Nc1nc(-c2ccc(Cl)s2)cs1)c1cccs1	H69AR inhibit 34
O=c1cc(N2CCN(c3ccc(F)cc3)CC2)[nH]c(=O)n1C1CCCCC1	H69AR inhibit 35
CCN(CC)CCN1C(=O)c2oc3ccccc3c(=O)c2C1c1ccccc1 (configuration not stated)	none (no result: H69AR inhibit)
COc1ccc(C(=O)NC2(C(F)(F)F)NC(=O)N(CCCc3ccccc3)C2=O)cc1OC (configuration not stated)	none (no result: Lung fibro prol, H69AR inhibit, HUVEC inhibit)
Cc1nc(-n2[nH]c3c(c2=O)CCCC3)[nH]c(=O)c1Cc1ccccc1	HCT116 bCat-KO 5.3, HCT116 PTEN-null 3.2 (no result: Lung fibro prol, H69AR inhibit, HUVEC inhibit)
CCCSc1nc(N2CCOCC2)c2c(c1C#N)CCCC2	none
Cc1ccc(C2(c3ccc(C)cc3)CC2C(=O)Nc2ccc([N+](=O)[O-])cc2O)cc1 (configuration not stated)	HCT116 bCat-KO 2.3, HCT116 PTEN-null 3.3 (no result: Lung fibro prol, H69AR inhibit, HUVEC inhibit)
O=C(CN1CCN(Cc2ccccc2)CC1)N1CCCc2c1c(=O)oc1ccc(O)cc21	H69AR inhibit 7.6
COC(=O)/C(=N/Nc1ccccc1C)N1CCCc2ccccc21	none (no result: Lung fibro prol, H69AR inhibit, HUVEC inhibit)
N=C1C(c2nc3ccccc3[nH]2)=C(O)CN1c1ccc(CC(=O)O)cc1	none
Brc1ccc2c(c1)C(C1=NCCN1)c1ccccc1CS2 (configuration not stated)	none (no result: Lung fibro prol, H69AR inhibit, HUVEC inhibit)
CC(=O)NC1(C(F)(F)F)N=C(c2ccccc2)NC1=O (configuration not stated)	none (no result: Lung fibro prol, H69AR inhibit, HUVEC inhibit)
COc1ccccc1N1CCN(C(=O)CCCN2C(=O)c3cccc4cccc(c34)C2=O)CC1	none (no result: Lung fibro prol, H69AR inhibit, HUVEC inhibit)
CCOC(=O)c1[nH]c(C)c(C(=O)OCCN2C(=O)c3ccccc3C2=O)c1C	H69AR inhibit 34
Cc1nn(-c2ccccc2)c(N2CCCC2)c1/C=C1\N=C(c2ccc(OC(C)C)cc2)OC1=O	none (no result: Lung fibro prol, H69AR inhibit, HUVEC inhibit)
Cc1ccc(/C=C/C(=O)Nc2nc3ccccc3[nH]2)cc1	none (no result: Lung fibro prol, H69AR inhibit, HUVEC inhibit)
Cc1ccc(Cl)cc1NC(=O)c1cccc(OC(F)F)c1	none (no result: Lung fibro prol, H69AR inhibit, HUVEC inhibit)
CCCN1C(=O)C(O)(CC(=O)c2cccc(OC)c2)c2ccccc21 (configuration not stated)	H69AR inhibit 28
CC1C(O)=C(c2nc3ccccc3[nH]2)C(=N)N1c1ccccc1 (configuration not stated)	H69AR inhibit 22
CCC(Sc1nc2cc3c(cc2c(=O)n1Cc1ccco1)OCO3)C(=O)NCCOC (configuration not stated)	none
COC(=O)[C@@]1(Cc2ccccc2)[C@H]2c3cc(C(=O)N4CCCC4)n(Cc4ccsc4Br)c3C[C@H]2CN1C(=O)c1ccccc1	none (no result: Lung fibro prol, H69AR inhibit, HUVEC inhibit)
CS(=O)(=O)N(Cc1ccccc1)c1ccc(C(=O)NC2CCCCC2O)cc1 (configuration not stated)	none
CCC1CCc2c(sc(NC(=O)c3ccoc3C)c2C(N)=O)C1 (configuration not stated)	H69AR inhibit 35
COc1ccc(OC2C(=O)N(Cc3ccc(F)cc3)C2c2cc(OC)c(OC)c(OC)c2)cc1 (configuration not stated)	none (no result: Lung fibro prol, H69AR inhibit, HUVEC inhibit)
Cc1ccc(Sc2oc(/C=N/n3cnnc3)cc2Br)cc1	H69AR inhibit 23
COc1cc(C(=O)Oc2cccc(C=O)c2)cc(OC)c1OC	H69AR inhibit 25
COc1ccc2nc3oc(C(=O)Nc4ccc(OC)c(OC)c4)cc3cc2c1	none
CC(C)CNC(=O)c1ccc(NC(=O)c2cccs2)cc1	none (no result: Lung fibro prol, H69AR inhibit, HUVEC inhibit)
CCOc1c(OC)ccc2c3c(c(=O)oc12)CCCC3	HCT116 bCat-KO 0.5, HCT116 PTEN-null 1.1
O=[N+]([O-])c1ccc(NNC(=S)Nc2ccc(F)cc2)cc1	H69AR inhibit 13.6
CCCCNC(=O)NC1(C(F)(F)F)Oc2ccccc2O1	H69AR inhibit 22
O=c1cc(N2CCC3(CC2)OCCO3)[nH]c(=O)n1C1CCCCC1	none
CCCOc1ccccc1-n1sc2c(c1=S)-c1cc(OC)cc3c1N(C(=O)C3=O)C2(C)C	H69AR inhibit 1.5, HCT116 PTEN-null 3.0
O=C1NCCCc2c1oc1ccc(O)cc21	none
COc1cc2c(cc1NC(=O)Cn1cnc3c1c(=O)n(C)c(=O)n3C)oc1ccccc12	H69AR inhibit 8.1
O=S(=O)(c1ccc(S(=O)(=O)N2CCCC2)cc1)N1CCCCCC1	none
Clc1ccc(-c2cn3c(n2)-c2ccccc2C3)cc1Cl	none (no result: Lung fibro prol, H69AR inhibit, HUVEC inhibit)

Screening results from PubChem BioAssay.
